Experimental data from ChEMBL document CHEMBL4330127, “Discovery of Novel Pyruvate Dehydrogenase Kinase 4 Inhibitors for Potential Oral Treatment of Metabolic Diseases” (J Med Chem, 2019).

Experiments:
[1] = biological target: T1, [Pyruvate dehydrogenase (acetyl-transferring)] kinase isozyme 4, mitochondrial (Homo sapiens, UniProt Q16654); assay: Inhibition of PDK4 (unknown origin)
Target sequence in this assay (Q16654 whole entry): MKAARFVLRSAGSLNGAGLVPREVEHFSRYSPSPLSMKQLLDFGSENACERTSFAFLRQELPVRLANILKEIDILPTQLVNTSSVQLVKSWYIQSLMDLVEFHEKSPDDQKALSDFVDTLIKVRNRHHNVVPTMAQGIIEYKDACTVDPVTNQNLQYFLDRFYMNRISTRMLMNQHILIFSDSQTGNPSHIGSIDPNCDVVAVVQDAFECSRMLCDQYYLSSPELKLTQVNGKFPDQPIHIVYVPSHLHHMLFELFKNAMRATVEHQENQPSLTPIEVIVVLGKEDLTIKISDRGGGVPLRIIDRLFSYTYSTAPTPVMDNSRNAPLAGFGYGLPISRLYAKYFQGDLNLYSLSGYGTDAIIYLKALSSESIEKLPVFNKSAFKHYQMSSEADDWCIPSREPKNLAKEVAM

[2] = biological target: T1, [Pyruvate dehydrogenase (acetyl-transferring)] kinase isozyme 4, mitochondrial; assay: Inhibition of PDK4 (unknown origin) at 10 uM relative to control
Target sequence in this assay (Q16654 whole entry, looked up): as the sequence (Q16654 whole entry) above

[3] = biological target: T1, [Pyruvate dehydrogenase (acetyl-transferring)] kinase isozyme 4, mitochondrial; assay: Inhibition of PDK4 in HEK293T cells assessed as reduction in PDHE1alpha phosphorylation at Ser-293 residue by measuring phosphorylated PDHE1alpha level at 10 uM after 24 hrs by Western blot analysis; assay type: cell-based
Method in brief: (§1)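 HEK293T cells grown in high-glucose DMEM with 10% FBS at 37 °C, 5% CO2. Medium renewed after 24 h, then cells exposed to compound for 24 h and lysed. 20 μg protein per lane Western blotted with antibodies to phospho-PDHE1α Ser232, Ser293 and Ser300 and to total PDHE1α. Band intensity quantified relative to control; triplicate.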
Target sequence in this assay (Q16654 whole entry, looked up): as the sequence (Q16654 whole entry) above

[4] = biological target: T1, [Pyruvate dehydrogenase (acetyl-transferring)] kinase isozyme 4, mitochondrial; assay: Inhibition of PDK4 in HEK293T cells assessed as reduction in PDHE1alpha phosphorylation at Ser-232 residue by measuring phosphorylated PDHE1alpha level at 10 uM after 24 hrs by Western blot analysis; assay type: cell-based; method in brief: as §1
Target sequence in this assay (Q16654 whole entry, looked up): as the sequence (Q16654 whole entry) above

[5] = biological target: T1, [Pyruvate dehydrogenase (acetyl-transferring)] kinase isozyme 4, mitochondrial; assay: Inhibition of PDK4 in HEK293T cells assessed as reduction in PDHE1alpha phosphorylation at Ser-300 residue by measuring phosphorylated PDHE1alpha level at 10 uM after 24 hrs by Western blot analysis; assay type: cell-based; method in brief: as §1
Target sequence in this assay (Q16654 whole entry, looked up): as the sequence (Q16654 whole entry) above

[6] = Metabolic stability in rat liver microsomes assessed as parent compound remaining after 30 mins by LC-MS/MS analysis; assay type: ADME, Microsome; settings: read-out: Stability
[7] = Metabolic stability in human liver microsomes assessed as parent compound remaining at 1 uM after 30 mins by LC-MS/MS analysis

Compound | inhibition [2] [%] | other results
CC(C)(C)OC(=O)N1CC=C(c2cccc3c2C(=O)c2ccccc2C3=O)CC1 | 53.4 | IC50 [1]: 600 nM
O=S(=O)(c1ccc(O)cc1O)N1Cc2cc(O)cc(O)c2C1 | 34.1 | fold change (FC) [3]: 0.98; fold change (FC) [4]: 0.62; fold change (FC) [5]: 0.93
CC(C)(C)OC(=O)N1CCC(n2cc(-c3cccc4c3C(=O)c3ccccc3C4=O)cn2)CC1 | 32.6 | 
CC(C)(C)OC(=O)N1CCC(n2cc(-c3cccc4c3C(=O)c3ccccc3C4(O)C(F)(F)F)cn2)CC1 (stereo not given) | 32.1 | 
O=C(O)c1ccc(-c2cccc3c2C(=O)c2ccccc2C3=O)cc1 | 30.4 | 
O=C1c2ccccc2C(O)(C(F)(F)F)c2cccc(C3=CCN(C(=O)OCc4ccccc4)CC3)c21 (stereo not given) | 34.1 | 
CC(C(=O)O)n1cc(-c2cccc3c2C(=O)c2ccccc2C3=O)cn1 (stereo not given) | 45.9 | 
CCOC(=O)C(C)n1cc(-c2cccc3c2C(=O)c2ccccc2C3=O)cn1 (stereo not given) | 29.4 | 
O=C1c2ccccc2C(=O)c2c1cccc2-c1ccc(O)cc1 | 35.9 | 
CC(C(=O)O)n1cc(-c2cccc3c2C(=O)c2ccccc2C3(O)C(F)(F)F)cn1 (stereo not given) | 47.2 | IC50 [1]: 143 nM
O=C1c2ccccc2C(=O)c2c1cccc2C1=CCN(C(=O)OCc2ccccc2)CC1 | 41.6 | 
O=C1c2ccccc2C(=O)c2c1cccc2C1=CCN(C(=O)Nc2ccccc2)CC1 | 32.6 | 
CS(=O)(=O)N1CC=C(c2cccc3c2C(=O)c2ccccc2C3=O)CC1 | 29.5 | 
O=C1c2ccccc2C(=O)c2c1cccc2-c1cn[nH]c1 | 32.9 | 
O=C1c2ccccc2C(=O)c2c1cccc2C1=CCNCC1 | 35.6 | 
O=C1c2ccccc2C(O)(C(F)(F)F)c2cccc(C3=CCNCC3)c21 (stereo not given) | 29.7 | 
O=C1c2ccccc2C(O)(C(F)(F)F)c2cccc(-c3cnn(C4CCNCC4)c3)c21 (stereo not given) | 30.2 | 
O=C1c2ccccc2C(=O)c2c(Br)cccc21 | 37.8 | 
O=C1c2ccccc2C(=O)c2c1cccc2-c1cccnc1 | 25.4 | 
O=C1c2ccccc2C(=O)c2ccccc21 | 40.7 | 
CC(C)(C)OC(=O)N1CC=C(c2cccc3c2C(=O)c2ccccc2C3(O)C(F)(F)F)CC1 (stereo not given) | 17.3 | 
CCOC(=O)C(C)n1cc(-c2cccc3c2C(=O)c2ccccc2C3(O)C(F)(F)F)cn1 (stereo not given) | 36.9 | 
O=C1CC2(CCCC2)CC(=O)N1CCCCN1CCN(c2ncccn2)CC1 [BUSPIRONE] |  | remaining at 0.5 h [6]: 0.1%; remaining at 0.5 h, 1 µM [7]: 4%
O=C1c2ccccc2C(=O)c2c1cccc2-c1cnn(C2CCCCO2)c1 (stereo not given) | 24.3 | 
